Test results from ChEMBL document CHEMBL1123422, “1-Ethyl-7-[3-[(ethylamino)methyl]-1-pyrrolidinyl]-6,8-difluoro-1,4- dihydro-4-oxo-3-quinoline-carboxylic acid. New quinolone antibacterial with potent gram-positive activity” (1986).
Converted amounts (≈) assume the structure as drawn.

What was measured:
[1] = test system: Streptococcus pneumoniae; assay: Compound was tested for inhibition of the […] organism Streptococcus pneumoniae SV-1; assay type: functional
In short: (§1)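 MICs read in standard microdilution (microtitration) format against a panel of 10 bacterial organisms; values in µg/mL.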

[2] = test system: Enterococcus faecalis; assay: Compound was tested for inhibition of the […] organism Streptococcus faecalis MGH-2; assay type: functional; in short: as §1
[3] = test system: Mus musculus; assay: Compound was evaluated for protective dose against the […] UC-76 lethal infection following sc administration in mouse; assay type: functional; details: read-out: PD50
In short: (§2)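 Acute lethal systemic infection in female Charles River CD-1 mice (18–22 g), challenged intraperitoneally with an estimated 100 median lethal dose in 5% hog gastric mucin. Single doses in a twofold rising series were given with the challenge, sc as aqueous solution or po by gavage in 5% gum acacia. PD50 (mg/kg) was estimated by log probit from survival of eight mice per dose.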

[4] = test system: Escherichia coli; assay: Compound was tested for inhibition of the gram-negative organism Escherichia coli H560; assay type: functional; in short: as §1
[5] = test system: Providencia rettgeri; assay: Compound was tested for inhibition of the gram-negative organism Providencia rettgeri H1771; assay type: functional; in short: as §1
[6] = test system: Enterobacter cloacae; assay: Compound was tested for inhibition of the gram-negative organism […] HA 2646; assay type: functional
[7] = test system: Mus musculus; assay: Compound was evaluated for protective dose against the […] UC-76 lethal infection following po administration in mouse; assay type: functional; details: read-out: PD50; in short: as §2
[8] = test system: Pseudomonas aeruginosa; assay: Compound was tested for inhibition of the gram-negative organism Pseudomonas aeruginosa UI-18; assay type: functional; in short: as §1
[9] = biological target: DNA gyrase (Escherichia coli) (UniProt P0AES6+P0AES4); assay: Inhibition of DNA gyrase of Escherichia coli H560 cells
In short: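 DNA gyrase purified from Escherichia coli H560 cells. Cleavage assay: drug-gyrase-DNA complex denatured, converting closed circular DNA to linear DNA. Linear DNA resolved by gel electrophoresis and stained with ethidium bromide. Value is the minimum drug concentration (µg/mL) giving linear DNA at an intensity relative to oxolinic acid at 10 µg/mL. Aqueous drug stocks made up in 0.1 N NaOH or KOH.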

[10] = test system: Streptococcus pyogenes; assay: Compound was tested for inhibition of the […] organism Streptococcus pyogenes C203.; assay type: functional; in short: as §1
[11] = test system: Klebsiella pneumoniae; assay: Compound was tested for inhibition of the gram-negative organism Klebsiella pneumoniae MGH-2; assay type: functional; in short: as §1
[12] = test system: Mus musculus; assay: Compound was evaluated for protective dose against the Escherichia coli vogel lethal infection following peroral administration in mouse; assay type: functional; details: po, read-out: PD50; in short: as §2
[13] = test system: Staphylococcus aureus; assay: Compound was tested for inhibition of the […] organism […] H228.; assay type: functional; in short: as §1
[14] = test system: Mus musculus; assay: Compound was evaluated for protective dose against the Escherichia coli vogel lethal infection following sc administration in mouse; assay type: functional; details: read-out: PD50; in short: as §2
[15] = test system: Staphylococcus aureus; assay: Compound was tested for inhibition of the […] organism […] UC-76.; assay type: functional; in short: as §1
[16] = test system: Escherichia coli; assay: Compound was tested for inhibition of the gram-negative organism Escherichia coli vogel; assay type: functional; in short: as §1
[17] = test system: Mus musculus; assay: Compound was evaluated for protective dose against Streptococcus pneumoniae SV-1 lethal infection following sc administration; assay type: functional; details: read-out: PD50
In short: (§3)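 Female Charles River CD-1 mice (18–22 g) were challenged intraperitoneally with an estimated 100 median lethal dose in tryptic soy broth. Single doses, in a twofold rising series, were given at the same time as challenge: subcutaneously as aqueous solution, or orally by gavage in 5% gum acacia. Survival in groups of eight mice per dose gave PD50 (mg/kg) by log probit.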

[18] = test system: Mus musculus; assay: Compound was evaluated for protective dose against the Streptococcus pneumoniae SV-1 lethal infection following po administration; assay type: functional; details: read-out: PD50; in short: as §3

| Structure (SMILES) | MIC [1] [µg/mL] | MIC [2] [µg/mL] | ED50 [3] [mg/kg] | MIC [4] [µg/mL] | MIC [5] [µg/mL] | MIC [6] [µg/mL] | ED50 [7] [mg/kg] | MIC [8] [µg/mL] | Min concentration [9] [µg/mL] | MIC [10] [µg/mL] | MIC [11] [µg/mL] | ED50 [12] [mg/kg] | MIC [13] [µg/mL] | ED50 [14] [mg/kg] | MIC [15] [µg/mL] | MIC [16] [µg/mL] | ED50 [17] [mg/kg] | ED50 [18] [mg/kg] |
| --- | --- | --- | --- | --- | --- | --- | --- | --- | --- | --- | --- | --- | --- | --- | --- | --- | --- | --- |
| CCn1cc(C(=O)O)c(=O)c2cc(F)c(N3CCC(CN)C3)cc21 (centres undefined) | 0.2 (≈ 0.6 µM) | 0.8 (≈ 2.4 µM) | 6 | 0.4 (≈ 1.2 µM) | 6.3 (≈ 18.9 µM) | 1.6 (≈ 4.8 µM) | > 50 | 1.6 (≈ 4.8 µM) | 3 | 0.2 (≈ 0.6 µM) | 3.1 (≈ 9.3 µM) | > 100 | 1.6 (≈ 4.8 µM) | 25 | 0.05 (≈ 0.15 µM) | 0.8 (≈ 2.4 µM) | – | – |
| CCn1cc(C(=O)O)c(=O)c2cc(F)c(N3CCC(CNC)C3)cc21 (centres undefined) | 0.2 (≈ 0.576 µM) | 1.6 (≈ 4.61 µM) | 8 | 0.2 (≈ 0.576 µM) | 6.3 (≈ 18.1 µM) | 1.6 (≈ 4.61 µM) | > 50 | 1.6 (≈ 4.61 µM) | – | 0.1 (≈ 0.288 µM) | 1.6 (≈ 4.61 µM) | > 100 | 0.8 (≈ 2.3 µM) | 18 | 0.013 (≈ 0.0374 µM) | 0.2 (≈ 0.576 µM) | > 25 | > 100 |
| CCn1cc(C(=O)O)c(=O)c2cc(F)c(N3CCC(CN)C3)c(F)c21 (centres undefined) | 0.2 (≈ 0.569 µM) | 0.1 (≈ 0.285 µM) | – | 0.1 (≈ 0.285 µM) | 0.4 (≈ 1.14 µM) | 0.2 (≈ 0.569 µM) | – | 0.8 (≈ 2.28 µM) | 0.5 | 0.1 (≈ 0.285 µM) | 0.4 (≈ 1.14 µM) | 90 | 0.1 (≈ 0.285 µM) | 1.2 | 0.1 (≈ 0.285 µM) | 0.1 (≈ 0.285 µM) | 5 | 100 |
